Activity data for six compounds are collected here from ChEMBL document CHEMBL1151210, “Antioxidative constituents from the leaves of Hypericum styphelioides” (J Nat Prod, 2004).

SMILES strings stand for the structures.

The nature of test [1]: Antioxidant activity assessed as trolox equivalent of ABTS radical scavenging activity by spectrophotometry. It is filed as functional. Put shortly:
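ABTS radical monocation, preformed, scavenging read spectrophotometrically. Samples were diluted in MeOH to 0.3, 0.5, 1.0, 1.5 and 2.0 mM. 10 µL of sample or Trolox standard was added to 1.0 mL diluted ABTS, with MeOH as control. % inhibition of A734 vs control was taken 1 min after mixing, in triplicate. Value = Trolox concentration matching the inhibition of 1 mM compound.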

Test [2] is described as follows: Antioxidant activity assessed as trolox equivalent of free radical scavenging activity by chemiluminescence assay. It is filed as functional. Put shortly: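 Measures inhibition of p-iodophenol-enhanced chemiluminescence from a horseradish peroxidase/perborate/luminol system. Signal reagent was made by dissolving tablets (luminol, p-iodophenol enhancer, perborate oxidant) in assay buffer. Trolox served as reference antioxidant, and activity is expressed in Trolox-equivalent mM.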

`C=C(C)[C@H]1C[C@H](c2c(O)cc3oc4c(O)cccc4c(=O)c3c2O)C(C)(C)C1`: the Activity in test [1] was found to be 2.92 mM; in test [2], 1.94 mM.
Consider `O=c1c(O)c(-c2ccc(O)c(O)c2)oc2cc(O)cc(O)c12`, for which the Activity in test [1] came to 3.33 mM; in test [2], 3.09 mM.
Take `O=C(c1ccccc1)c1cc(O)c([C@@H]2O[C@H](CO)[C@@H](O)[C@H](O)[C@H]2O)c(O)c1`: the Activity turned out to be 1.93 mM in test [1] and 1.24 mM in test [2].
On to `CC(C)=CCC/C(C)=C/Cc1c(O)cc(O)c(C(=O)CC(C)C)c1O`, for which the Activity was 1.1 mM in test [1] and 0.96 mM in test [2].
`C=C(C)[C@H]1C[C@H](c2c(O)cc3oc4c(O)c(O)ccc4c(=O)c3c2O)C(C)(C)C1`: the Activity in test [1] was 2.75 mM; in test [2], 1.78 mM.
On to `C[C@@H]1O[C@@H](OC[C@H]2O[C@@H](Oc3c(-c4ccc(O)c(O)c4)oc4cc(O)cc(O)c4c3=O)[C@H](O)[C@@H](O)[C@@H]2O)[C@H](O)[C@H](O)[C@H]1O`, for which the Activity in test [1] is 2.78 mM; in test [2], 2.54 mM.
